mABHD4 FP: inhibits mouse alpha/beta hydrolase domain 4; Q8VD66; purified mABHD4, FP-Rh probe fluorescence polarization; inhibition, % at 8.92 µM; hit rate 0.54% among 370,000;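 active = inhibition exceeding the mean over every tested compound plus 3 SD, cut at about 30% in these data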
Target sequence (Q8VD66 whole entry, looked up, the tested form may be a part): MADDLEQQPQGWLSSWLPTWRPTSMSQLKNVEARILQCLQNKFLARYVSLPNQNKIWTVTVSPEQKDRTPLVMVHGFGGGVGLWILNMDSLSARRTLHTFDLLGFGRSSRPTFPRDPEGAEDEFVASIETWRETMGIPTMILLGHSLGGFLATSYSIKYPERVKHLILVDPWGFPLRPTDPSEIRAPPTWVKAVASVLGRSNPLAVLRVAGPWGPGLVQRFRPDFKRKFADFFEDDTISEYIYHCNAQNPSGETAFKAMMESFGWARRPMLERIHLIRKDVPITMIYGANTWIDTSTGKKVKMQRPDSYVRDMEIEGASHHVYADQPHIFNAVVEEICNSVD
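Assay system: mouse ABHD4 enzyme, wild type / Also added: fluorescent activity-based probe FP-Rh / Doses: single nominal dose of 8.92 µM, 0.89% DMSO final / Timing: 45 min compound pre-incubation plus 60 min probe step, 25 °C / Signal: FP readout, ex 525 nm / em 598 nm / Control set: S159A mutant/DMSO as 100%, compound-well median as 0%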
HTRA1 inhibitor: inhibitors of human serine peptidase HTRA1 | Q92743 | recombinant HTRA1, FP-rhodamine activity-based probe, fluorescence polarization | inhibition, % at 5.96 µM | hit rate 0.5% among 340,000 | AID 504803; in the data active = inhibition above about 36%
PME-1 inh: PME-1 (human) inhibition; hit rate 0.53% among 320,000; inhibition, % at 5.9 µM; recombinant PME-1, FP-Rh probe fluorescence polarization;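 active = inhibition above the campaign mean of all compounds plus 3 SD, cut at about 26% in these data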;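 note: competitive labeling of PME-1 active site by serine hydrolase directed probe; inhibitors block probe labeling so polarization falls and inhibition rises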
TCR CD3 inh: blocks the human TCR-CD3 interaction; TAMRA-labeled TCR probe fluorescence, biochemical; hit rate 0.37% among 360,000; AID 651800; inhibition, % at 9.4 µM; in the data active = inhibition above about 19%;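 note: recombinant mutant TCR 2C K166C tagged with TAMRA read by polarization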
Fam108B inh: counter-screen for RBBP9 inhibitors: inhibitors of mouse Fam108B; hit rate 0.33% among 300,000; recombinant Fam108B, FP-Rh probe fluorescence polarization; inhibition, % at 9.51 µM;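 active = inhibition above the screen mean inhibition plus 3 SD, computed separately per campaign, cut at about 18% in these data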;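 note: inhibitors lower polarization as less probe binds the enzyme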
SIAE inh: inhibitors of human sialic acid acetylesterase SIAE | Q9HAT2 | SIAE FP-Rh probe binding, fluorescence polarization | inhibition, % at 9.66 µM | hit rate 0.69% among 370,000 | AID 1053197;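 active = inhibition above a cutoff: mean of compounds within the control limits plus 3 SD of those, cut at about 17% in these data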
SIAE confirm: confirmation of human SIAE inhibitors; shares compounds with SIAE inh; SIAE FP-Rh activity-based probe, fluorescence polarization; inhibition, % at 9.66 µM; hit rate 13% among 2,300;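 active = mean inhibition of the replicates above the hit cutoff set in the primary screen, cut at about 17% in these data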;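 note: inhibitors lower polarization as more probe stays unbound to SIAE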
Of the large screens only hits and unclear results are named; the others gave an inactive call (follow-up assays come after a bar, where shown). In the library only some 1.8% were active in any assay of this set; here they are far more common.

COc1ccc(NC(=O)N(C)C[C@H]2OCc3cnnn3CCCC(=O)N([C@H](C)CO)C[C@@H]2C)c(OC)c1	SIAE inh 21 (no result: HTRA1 inhibitor, PME-1 inh, Fam108B inh) | SIAE confirm inactive
O=C(NC1CCCCCC1)c1[nH]c(C(F)(F)F)nc1-c1ccccc1	none (no result: HTRA1 inhibitor, PME-1 inh, Fam108B inh)
Cc1noc(NS(=O)(=O)c2ccc(NC(=O)c3cc(F)c(F)c(F)c3F)cc2)c1C	none (no result: PME-1 inh, Fam108B inh)
Cc1ccc(CNC(=O)c2ccc(CS(=O)(=O)c3ccccc3)o2)cc1	none
Cc1cccc(S(=O)(=O)Nc2ccc(C)c3c2OC(C)(C)C3)c1	SIAE inh 24 | SIAE confirm inactive
COc1ccc(-n2ccc(=O)c3c2CCCC3=O)cc1	none
COc1ccc(NC(=O)c2ccc3c(c2)C(=O)N(Cc2ccncc2)C3=O)cc1S(N)(=O)=O	none (no result: PME-1 inh, Fam108B inh)
CCc1cccc2c(SC(C)C(=O)NCC3CCCO3)nc(-c3ccccc3)nc12 (configuration not stated)	none
CC(C)(C)CCN1CCC(CN2CCNC2=S)CC1	SIAE inh 18 (no result: PME-1 inh, Fam108B inh) | SIAE confirm inactive
CCOc1cccc(/C=N/N2CCN(c3ccc(Cl)cc3)CC2)c1O	SIAE inh 21 | SIAE confirm inactive
CCc1cc2c(nc1CC)CCCN2Cc1ccccc1C(F)(F)F	none (no result: HTRA1 inhibitor, PME-1 inh, Fam108B inh)
COc1ccc2c(c1)CCCN2C(=O)C1CCCN(S(=O)(=O)c2ccc(Cl)s2)C1 (configuration not stated)	none (no result: HTRA1 inhibitor, PME-1 inh, TCR CD3 inh, Fam108B inh)
CC(C)(C)c1ccccc1NC(=O)COC(=O)CN1C(=O)NC2(CCCC2)C1=O	SIAE inh 21 | SIAE confirm inactive
N#Cc1ccc(N=c2ssnc2Cl)cc1	SIAE inh 22 | SIAE confirm 17
CNC(=S)N/N=C/c1c(C(=O)OC)cnn1-c1ccc(Cl)cc1	none (no result: HTRA1 inhibitor, PME-1 inh, TCR CD3 inh, Fam108B inh)
N#CCCN(C(=O)COC(=O)CNS(=O)(=O)c1ccc2ccccc2c1)c1ccccc1	SIAE inh 23 (no result: Fam108B inh) | SIAE confirm inactive
CCCn1c(=O)[nH]c(=O)c2c1nc(-c1ccc(C#N)cc1)n2CCOC	SIAE inh 17 | SIAE confirm inactive
COc1cccc2sc(Nc3nc(-c4ccncc4)cs3)nc12	none
Cc1cccc(Cc2ncc(C(F)(F)F)cc2Cl)c1	SIAE inh 19 | SIAE confirm inactive
COc1cc(/C=N/NC(=O)C2COc3ccccc3O2)ccc1O (configuration not stated)	SIAE inh 20 | SIAE confirm inactive
CSCc1cc(N2CCCC2)nc(-c2ccccc2)n1	SIAE inh 19 | SIAE confirm inactive
CSC1=NC(C)(C)C=C(/C=C/c2ccc(Cl)cc2)N1	SIAE inh 17 | SIAE confirm inactive
CC(Sc1nc(-c2ccccc2)c(-c2ccccc2)[nH]1)C(=O)NCC1CCCO1 (configuration not stated)	SIAE inh 21 (no result: PME-1 inh, Fam108B inh) | SIAE confirm inactive
C[C@]1(C(=O)NCCN2CCOCC2)C=C[C@@H](Cc2ccccc2)N1C(=O)c1ccccc1	SIAE inh 21 | SIAE confirm inactive
Cc1ccc(OCC(=O)NCCNC(=O)c2ccco2)cc1	none
CNc1cncc(-c2cnn(CC(C)C)c2)n1	none (no result: HTRA1 inhibitor, PME-1 inh, Fam108B inh)
C=CCN1C(=O)[C@@H](CC(=O)NCc2cccs2)[C@]2(C(=O)OC)CCCCC=C12	none (no result: HTRA1 inhibitor, PME-1 inh, TCR CD3 inh, Fam108B inh)
CCN(CC)c1ccc(/C=N/NC(=O)c2nnn(-c3nonc3N)c2-c2ccc(C)cc2)cc1	SIAE inh 25 | SIAE confirm inactive
Cc1ccc(-n2c(CNc3ccc(F)cc3)nnc2SCC(=O)O)cc1	SIAE inh 20 (no result: HTRA1 inhibitor) | SIAE confirm inactive
COc1ccc2oc(=O)c(C(=O)NCc3ccc(F)cc3)cc2c1	SIAE inh 62 | SIAE confirm inactive
CCOc1ccc(NS(=O)(=O)c2ccc(C(=O)N(C)CC(=O)Nc3cccc(OC)c3)cc2)cc1	none (no result: PME-1 inh, Fam108B inh)
CC(C)C[C@H]1CN([C@@H](CC(C)C)CN2CCC[C@H]2CN2C(=O)C(=O)NC[C@@H]2Cc2ccc(O)cc2)C(=O)C(=O)N1CCc1ccccc1	SIAE inh 20 (no result: HTRA1 inhibitor, PME-1 inh, Fam108B inh) | SIAE confirm inactive
Cc1ccc(S(=O)(=O)c2ccc([N+](=O)[O-])cn2)cc1	none
O=C(CSc1nc2ccccc2o1)N1N=C(c2cccs2)CC1c1ccc(F)cc1 (configuration not stated)	SIAE inh 20 | SIAE confirm inactive
Cc1ccc([C@H](C)NC(=O)C2=C(N)N(S(=O)(=O)c3ccc(C)cc3)C(C(=O)c3ccccc3)C2c2ccccc2Cl)cc1 (some centres not stated)	none (no result: HTRA1 inhibitor, PME-1 inh, TCR CD3 inh, Fam108B inh)
CC1=NN(c2ccc(S(=O)(=O)O)cc2C)C(=O)C1	SIAE inh 20 | SIAE confirm inactive
